Reference: ChEMBL document CHEMBL1154049, “A versatile photoactivatable probe designed to label the diphosphate binding site of farnesyl diphosphate utilizing enzymes” (Bioorg Med Chem, 2009)
The source made the active and inactive calls. The rule behind the calls is not given here.

Legend:
[1] = biological target: T1, Protein farnesyltransferase/geranylgeranyltransferase type-1 subunit alpha (Saccharomyces cerevisiae S288c, UniProt P29703); assay: Inhibition of Saccharomyces cerevisiae protein farnesyltransferase assessed as farnesylation of N-dansyl-GCVIA
T1 sequence (P29703 whole entry): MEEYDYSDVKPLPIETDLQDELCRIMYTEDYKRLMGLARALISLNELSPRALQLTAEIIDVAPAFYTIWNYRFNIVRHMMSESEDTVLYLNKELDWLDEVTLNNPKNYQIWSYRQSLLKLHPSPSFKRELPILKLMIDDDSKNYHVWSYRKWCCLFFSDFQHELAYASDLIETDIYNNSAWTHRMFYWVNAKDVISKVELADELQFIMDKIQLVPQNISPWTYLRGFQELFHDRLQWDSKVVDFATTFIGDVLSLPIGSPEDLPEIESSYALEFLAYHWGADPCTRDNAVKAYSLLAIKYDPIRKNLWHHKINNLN
Outline: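 Purified ScPFTase at 5.0 nM; continuous fluorescence assay following dansyl fluorescence rise as N-dansyl-GCVIA (2.4 µM) is prenylated. For IC50, FPP fixed at 2.4 µM, inhibitor 0–20 µM, duplicates, direct fit of rate vs inhibitor concentration. For KI, 4×6 grid of duplicates with FPP at 1, 2, 5, 7.0 µM and inhibitor 0–2 µM; initial velocities, Eadie-Hofstee plot.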

Nostoc [2] = assay: Substrate activity at Nostoc PCC 7120 sesquiterpene synthase in absence of farnesyl diphosphate; settings: tested as the 32P-labelled form
Nostoc [3] = assay: Binding affinity to Nostoc PCC 7120 sesquiterpene synthase assessed as photolabeling at 29 uM by SDS-PAGE based phosphor imaging analysis; settings: tested as the 32P-labelled form
Outline: (§1)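 Purified enzyme (50 µg/mL) in 52 mM Tris·HCl pH 7.0, 5.8 mM DTT, 12 mM MgCl2, 12 µM ZnCl2, 25 mM NH4HCO3 with [32P]probe 29 µM; irradiated 350 nm, 6 h, 4 °C; protection runs add FPP 100 µM final. SDS loading buffer, 70 °C 20 min, 12% Tris-Tricine SDS-PAGE, Coomassie stain, phosphorimaging.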

Nostoc [4] = assay: Inhibition of Nostoc PCC 7120 sesquiterpene synthase in presence of farnesyl diphosphate
Outline: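 Purified cyclase (10 µg) in 200 µL 10 mM Tris·HCl pH 8.0, 10 mM MgCl2, 1.0 mM 2-mercaptoethanol with probe and/or FPP (50, 100 or 200 µM), sealed vial, 18 h at 25 °C; headspace sampled 10 min by SPME, GC/MS analysis of sesquiterpene product.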

[5] = biological target: T2, Protein farnesyltransferase/geranylgeranyltransferase type-1 subunit alpha (Saccharomyces cerevisiae S288c) (UniProt P29703); assay: Activity at Saccharomyces cerevisiae protein farnesyltransferase upto 200 uM by continuous fluorescence assay
T2 sequence (whole entry): T1 sequence (P29703 whole entry)
Outline: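 Purified yeast PFTase; continuous fluorescence read-out of dansyl signal increase on prenylation of N-dansyl-GCVIA acceptor, with analogue replacing FPP at up to 200 µM.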

Drosophila melanogaster [6] = assay: Binding affinity to Drosophila melanogaster farnesyl diphosphate synthase assessed as photolabeling at 29 uM by SDS-PAGE based phosphor imaging analysis in presence of excess farnesyl diphosphate; settings: tested as the 32P-labelled form; outline: as §1
[7] = biological target: T2, Protein farnesyltransferase/geranylgeranyltransferase type-1 subunit alpha (Saccharomyces cerevisiae S288c); assay: Binding affinity to Saccharomyces cerevisiae protein farnesyltransferase assessed as photolabeling at 29 uM by SDS-PAGE based phosphor imaging analysis in presence of excess farnesyl diphosphate; settings: tested as the 32P-labelled form; outline: as §1
Nostoc [8] = assay: Binding affinity to Nostoc PCC 7120 sesquiterpene synthase assessed as photolabeling at 29 uM by SDS-PAGE based phosphor imaging analysis in presence of excess farnesyl diphosphate; settings: tested as the 32P-labelled form; outline: as §1
[9] = biological target: T2, Protein farnesyltransferase/geranylgeranyltransferase type-1 subunit alpha (Saccharomyces cerevisiae S288c); assay: Binding affinity to Saccharomyces cerevisiae protein farnesyltransferase assessed as enzyme beta subunit photolabeling at 29 uM by SDS-PAGE based phosphor imaging analysis; settings: tested as the 32P-labelled form; outline: as §1
Drosophila melanogaster [10] = assay: Binding affinity to Drosophila melanogaster farnesyl diphosphate synthase assessed as photolabeling at 29 uM by SDS-PAGE based phosphor imaging analysis in absence of UV irradiation; settings: tested as the 32P-labelled form
[11] = biological target: T2, Protein farnesyltransferase/geranylgeranyltransferase type-1 subunit alpha (Saccharomyces cerevisiae S288c); assay: Binding affinity to Saccharomyces cerevisiae protein farnesyltransferase assessed as enzyme alpha subunit photolabeling at 29 uM by SDS-PAGE based phosphor imaging analysis; settings: tested as the 32P-labelled form; outline: as §1
[12] = biological target: T3, Farnesyl diphosphate synthase (Escherichia coli K-12) (UniProt P22939); assay: Binding affinity to Escherichia coli farnesyl diphosphate synthase assessed as photolabeling at 29 uM by SDS-PAGE based phosphor imaging analysis in absence of UV irradiation; settings: tested as the 32P-labelled form
T3 sequence (whole entry): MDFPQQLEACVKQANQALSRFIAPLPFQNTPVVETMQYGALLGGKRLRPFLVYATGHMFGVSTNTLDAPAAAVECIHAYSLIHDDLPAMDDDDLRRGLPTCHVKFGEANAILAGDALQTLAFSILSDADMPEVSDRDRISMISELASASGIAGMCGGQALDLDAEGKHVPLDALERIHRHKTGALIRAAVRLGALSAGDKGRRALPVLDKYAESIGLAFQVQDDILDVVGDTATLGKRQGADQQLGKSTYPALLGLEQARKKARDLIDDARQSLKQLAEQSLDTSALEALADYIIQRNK

[13] = biological target: T2, Protein farnesyltransferase/geranylgeranyltransferase type-1 subunit alpha (Saccharomyces cerevisiae S288c); assay: Binding affinity to Saccharomyces cerevisiae protein farnesyltransferase assessed as photolabeling at 29 uM by SDS-PAGE based phosphor imaging analysis in absence of UV irradiation; settings: tested as the 32P-labelled form
[14] = biological target: T3, Farnesyl diphosphate synthase (Escherichia coli K-12); assay: Binding affinity to Escherichia coli farnesyl diphosphate synthase assessed as photolabeling at 29 uM by SDS-PAGE based phosphor imaging analysis in presence of excess farnesyl diphosphate; settings: tested as the 32P-labelled form; outline: as §1
Drosophila melanogaster [15] = assay: Binding affinity to Drosophila melanogaster farnesyl diphosphate synthase assessed as photolabeling at 29 uM by SDS-PAGE based phosphor imaging analysis; settings: tested as the 32P-labelled form; outline: as §1
[16] = biological target: T3, Farnesyl diphosphate synthase (Escherichia coli K-12); assay: Binding affinity to Escherichia coli farnesyl diphosphate synthase assessed as photolabeling at 29 uM by SDS-PAGE based phosphor imaging analysis; settings: tested as the 32P-labelled form; outline: as §1

Question: What does the source list for `C/C(=C\COP(=O)(O)OP(=O)(O)O)CC/C=C(\C)COC(=O)[C-]([N+]#N)C(F)(F)F`?
Answer: IC50 [1]: 720 nM; Ki [1]: 200 nM

Question: For `CC(C)=CCC/C(C)=C/CC/C(C)=C/COP(=O)(O)OP(=O)(O)Cc1ccc(C(=O)c2ccccc2)cc1`, which Activity (Nostoc [2]) is on record?
Answer: Active

Question: What about the Activity (Nostoc [3]) of the same compound?
Answer: Active

Question: What about the inhibition (Nostoc [4]) of the same compound?
Answer: inactive

Question: And the Activity [5]?
Answer: inactive

Question: What about the Activity (Drosophila melanogaster [6]) of the same compound?
Answer: inactive

Question: And the Activity [7]?
Answer: inactive

Question: And the Activity (Nostoc [8])?
Answer: inactive

Question: And the IC50 [1]?
Answer: 3000 nM

Question: What about the Ki [1] of the same compound?
Answer: 480 nM

Question: And the Activity [9]?
Answer: Active

Question: And the Activity (Drosophila melanogaster [10])?
Answer: inactive

Question: What about the Activity [11] of the same compound?
Answer: inactive

Question: What about the Activity [12] of the same compound?
Answer: inactive

Question: What about the Activity [13] of the same compound?
Answer: inactive

Question: And the Activity [14]?
Answer: inactive

Question: What about the Activity (Drosophila melanogaster [15]) of the same compound?
Answer: 46%

Question: What about the Activity [16] of the same compound?
Answer: Active

Question: What does the source list for `C/C(=C\COP(=O)(O)OP(=O)(O)O)COCc1cccc(C(=O)c2ccccc2)c1`?
Answer: IC50 [1]: 3400 nM; Ki [1]: 610 nM

Question: For `CC(C)=CCC/C(C)=C/CC/C(C)=C/COP(=O)(O)OP(=O)(O)Cc1cccc(C(=O)c2ccccc2)c1`, which Activity [5] is on record?
Answer: inactive

Question: What about the Activity [7] of the same compound?
Answer: inactive

Question: And the IC50 [1]?
Answer: 5800 nM

Question: What about the Activity [9] of the same compound?
Answer: Active

Question: And the Activity [11]?
Answer: inactive

Question: And the Activity [13]?
Answer: inactive
